Measured values taken from ChEMBL document CHEMBL4725283, “Selective Peptidomimetic Inhibitors of NTMT1/2: Rational Design, Synthesis, Characterization, and Crystallographic Studies” (J Med Chem, 2020).
The source made the active and inactive calls. No cut-off for these calls is given here.

Key:
Homo sapiens [1] = organism: Homo sapiens; experiment: Selectivity for human NTMT1 over GST-tagged human METTL21A at 100 uM
How it was run: (§1)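 Panel of 41 PKMTs, PRMTs, DNMTs and NTMT1/2, tested at 100 µM compound in duplicate (n=2).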

Homo sapiens [2] = organism: Homo sapiens; experiment: Selectivity for human NTMT1 over human EZH1 complex at 100 uM; how it was run: as §1
Homo sapiens [3] = organism: Homo sapiens; experiment: Selectivity for human NTMT2 over human PRDMT5/MEP50 complex at 100 uM
How it was run: (§2)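 Single-point panel screen against 41 PKMTs, PRMTs, DNMTs and NTMT1/2. Each compound was tested at 100 µM, in duplicate (n=2).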

Homo sapiens [4] = organism: Homo sapiens; experiment: Selectivity for human NTMT1 over human SMYD2 at 100 uM; how it was run: as §1
Homo sapiens [5] = organism: Homo sapiens; experiment: Selectivity for human NTMT2 over human DNMT1 at 100 uM; how it was run: as §2
Homo sapiens [6] = organism: Homo sapiens; experiment: Selectivity for human NTMT1 over human SETD2 at 100 uM; how it was run: as §1
Homo sapiens [7] = organism: Homo sapiens; experiment: Selectivity for human NTMT2 over human SET1b complex at 100 uM; how it was run: as §2
Homo sapiens [8] = organism: Homo sapiens; experiment: Selectivity for human NTMT1 over human PRDMT1 at 100 uM; how it was run: as §1
Homo sapiens [9] = organism: Homo sapiens; experiment: Selectivity for human NTMT1 over human DNMT3b/3L at 100 uM; how it was run: as §1
Homo sapiens [10] = organism: Homo sapiens; experiment: Selectivity for human NTMT2 over human GLP at 100 uM; how it was run: as §2
Homo sapiens [11] = organism: Homo sapiens; experiment: Selectivity for human NTMT1 over human SMYD1 at 100 uM; how it was run: as §1
Homo sapiens [12] = organism: Homo sapiens; experiment: Selectivity for human NTMT2 over GST-tagged human METTL21A at 100 uM; how it was run: as §2
Homo sapiens [13] = organism: Homo sapiens; experiment: Selectivity for human NTMT1 over human NSD1 at 100 uM; how it was run: as §1
Homo sapiens [14] = organism: Homo sapiens; experiment: Selectivity for human NTMT1 over human SUV420H1TV2 at 100 uM; how it was run: as §2
Homo sapiens [15] = organism: Homo sapiens; experiment: Selectivity for human NTMT2 over human SET8 at 100 uM; how it was run: as §2
Homo sapiens [16] = organism: Homo sapiens; experiment: Selectivity for human NTMT2 over human PRDMT4 at 100 uM; how it was run: as §2
Homo sapiens [17] = organism: Homo sapiens; experiment: Selectivity for human NTMT1 over human PRDMT4 at 100 uM; how it was run: as §1
Homo sapiens [18] = organism: Homo sapiens; experiment: Selectivity for human NTMT1 over human PRDMT8 at 100 uM; how it was run: as §1
Homo sapiens [19] = organism: Homo sapiens; experiment: Selectivity for human NTMT2 over human SMYD2 at 100 uM; how it was run: as §2
Homo sapiens [20] = organism: Homo sapiens; experiment: Selectivity for human NTMT1 over human DNMT3b at 100 uM; how it was run: as §1
Homo sapiens [21] = organism: Homo sapiens; experiment: Selectivity for human NTMT2 over human MLL1 complex at 100 uM; how it was run: as §2
Homo sapiens [22] = organism: Homo sapiens; experiment: Selectivity for human NTMT1 over human PRDMT6 at 100 uM; how it was run: as §1
Homo sapiens [23] = organism: Homo sapiens; experiment: Selectivity for human NTMT2 over human DNMT3b/3L at 100 uM; how it was run: as §2
Homo sapiens [24] = organism: Homo sapiens; experiment: Selectivity for human NTMT1 over human DNMT3a at 100 uM; how it was run: as §1
Homo sapiens [25] = organism: Homo sapiens; experiment: Selectivity for human NTMT1 over human PRDMT3 at 100 uM; how it was run: as §1
Homo sapiens [26] = organism: Homo sapiens; experiment: Selectivity for human NTMT2 over human SUV39H1 at 100 uM; how it was run: as §2
[27] = target: T1, N-terminal Xaa-Pro-Lys N-methyltransferase 1 (Homo sapiens, UniProt Q9BV86); experiment: (§3) Inhibition of recombinant human full-length His6-tagged NTMT1 (1 to 222 residues) expressed in Escherichia coli BL21-CodonPlus(DE3)-RIL competent cells pre-incubated for 10 mins in presence of SAM and SAHH before RCC1-6 addition and measured after 15 mins by fluorescence based SAHH-coupled assay
T1 sequence (Q9BV86 whole entry): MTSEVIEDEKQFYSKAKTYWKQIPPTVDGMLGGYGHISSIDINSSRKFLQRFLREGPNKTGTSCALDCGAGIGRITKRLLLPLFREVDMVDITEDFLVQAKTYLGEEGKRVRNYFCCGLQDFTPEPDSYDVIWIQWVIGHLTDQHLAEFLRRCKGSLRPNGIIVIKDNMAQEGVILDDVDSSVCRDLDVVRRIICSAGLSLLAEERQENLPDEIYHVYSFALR
How it was run: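 Pre-incubated 10 min at 37 °C, then started with RCC1-6 (10 µL of 50 µM stock in 100 µL). Line 11 screened at 30 µM; line 12 used 0–100 µM three-fold series, four-parameter fit. Triplicate.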

[28] = target: T2, N-terminal Xaa-Pro-Lys N-methyltransferase 1 (Homo sapiens) (UniProt Q9BV86); experiment: Substrate activity at recombinant human full-length His6-tagged NTMT1 (1 to 222 residues) expressed in Escherichia coli BL21-CodonPlus(DE3)-RIL competent cells by MALDI-MS analysis
T2 sequence (whole entry): T1 sequence (Q9BV86 whole entry)

Homo sapiens [29] = organism: Homo sapiens; experiment: Selectivity for human NTMT2 over human PRDM9 at 100 uM; how it was run: as §2
Homo sapiens [30] = organism: Homo sapiens; experiment: Selectivity for human NTMT2 over human MLL4 complex at 100 uM; how it was run: as §2
Homo sapiens [31] = organism: Homo sapiens; experiment: Selectivity for human NTMT2 over human PRDMT3 at 100 uM; how it was run: as §2
Homo sapiens [32] = organism: Homo sapiens; experiment: Selectivity for human NTMT1 over human PRDMT5 at 100 uM; how it was run: as §1
Homo sapiens [33] = organism: Homo sapiens; experiment: Selectivity for human NTMT2 over human MLL3 complex at 100 uM; how it was run: as §2
Homo sapiens [34] = organism: Homo sapiens; experiment: Selectivity for human NTMT2 over human DNMT3b at 100 uM; how it was run: as §2
Homo sapiens [35] = organism: Homo sapiens; experiment: Selectivity for human NTMT1 over human MLL2 complex at 100 uM; how it was run: as §1
Homo sapiens [36] = organism: Homo sapiens; experiment: Selectivity for human NTMT1 over human SET1b complex at 100 uM; how it was run: as §1
Homo sapiens [37] = organism: Homo sapiens; experiment: Selectivity for human NTMT2 over human NSD2 E1099K mutant at 100 uM; how it was run: as §2
Homo sapiens [38] = organism: Homo sapiens; experiment: Selectivity for human NTMT2 over human PRDMT8 at 100 uM; how it was run: as §2
[39] = target: T2, N-terminal Xaa-Pro-Lys N-methyltransferase 1 (Homo sapiens); experiment: as §3, with “Non-competitive inhibition of” for “Inhibition of”, “of varying levels of” for “of”, “before fixed level of” for “before”; conditions: time 25.0 min
How it was run: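 Same SAHH-coupled ThioGlo1 set-up as the substrate series: 25 mM Tris pH 7.4, 50 mM KCl, 10 µM SAHH, 0.2 µM NTMT1, 15 µM ThioGlo1, inhibitor 0–100 µM. […] Triplicate IC50 at each SAM level plotted against [SAM]/Km.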

Homo sapiens [40] = organism: Homo sapiens; experiment: Selectivity for human NTMT1 over human MLL1 complex at 100 uM; how it was run: as §1
Homo sapiens [41] = organism: Homo sapiens; experiment: Selectivity for human NTMT2 over human NSD3 at 100 uM; how it was run: as §2
Homo sapiens [42] = organism: Homo sapiens; experiment: Selectivity for human NTMT1 over human MLL3 complex at 100 uM; how it was run: as §1
Homo sapiens [43] = organism: Homo sapiens; experiment: Selectivity for human NTMT2 over human NSD1 at 100 uM; how it was run: as §2
Homo sapiens [44] = organism: Homo sapiens; experiment: Selectivity for human NTMT1 over human NSD3 at 100 uM; how it was run: as §1
Homo sapiens [45] = organism: Homo sapiens; experiment: Selectivity for human NTMT1 over human ASH1L at 100 uM; how it was run: as §1
[46] = target: Protein arginine N-methyltransferase 1 (Rattus norvegicus, UniProt Q63009); experiment: Inhibition of rat His6-tagged PRMT1 expressed in Escherichia coli BL21(DE3) using H4-21 peptide as substrate preincubated for 10 mins in presence of SAM followed by substrate addition by fluorescence assay
Homo sapiens [47] = organism: Homo sapiens; experiment: Selectivity for human NTMT1 over human NSD2 E1099K mutant at 100 uM; how it was run: as §1
Homo sapiens [48] = organism: Homo sapiens; experiment: Selectivity for human NTMT1 over human NSD2 at 100 uM; how it was run: as §1

Sequence of Protein arginine N-methyltransferase 1 (Q63009 whole entry): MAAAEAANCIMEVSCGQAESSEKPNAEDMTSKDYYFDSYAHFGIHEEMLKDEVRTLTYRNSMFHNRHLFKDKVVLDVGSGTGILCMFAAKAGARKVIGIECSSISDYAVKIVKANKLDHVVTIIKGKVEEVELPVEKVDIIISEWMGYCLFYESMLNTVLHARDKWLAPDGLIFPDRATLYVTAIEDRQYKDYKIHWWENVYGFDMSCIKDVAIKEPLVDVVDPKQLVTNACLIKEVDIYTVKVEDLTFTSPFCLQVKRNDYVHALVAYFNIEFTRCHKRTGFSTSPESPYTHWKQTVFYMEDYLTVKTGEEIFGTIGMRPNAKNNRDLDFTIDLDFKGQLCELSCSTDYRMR

Selectivity ratio (Homo sapiens [1]): > 100
Selectivity ratio (Homo sapiens [2]): > 100
Selectivity ratio (Homo sapiens [3]): > 100
Selectivity ratio (Homo sapiens [4]): > 100
Selectivity ratio (Homo sapiens [5]): > 100
Selectivity ratio (Homo sapiens [6]): > 100
Selectivity ratio (Homo sapiens [7]): > 100
Selectivity ratio (Homo sapiens [8]): > 100
Selectivity ratio (Homo sapiens [9]): > 100
Selectivity ratio (Homo sapiens [10]): > 100
Selectivity ratio (Homo sapiens [11]): > 100
Selectivity ratio (Homo sapiens [12]): > 100
Selectivity ratio (Homo sapiens [13]): > 100
Selectivity ratio (Homo sapiens [14]): > 100
Selectivity ratio (Homo sapiens [15]): > 100
Selectivity ratio (Homo sapiens [16]): > 100
Selectivity ratio (Homo sapiens [17]): > 100
Selectivity ratio (Homo sapiens [18]): > 100
Selectivity ratio (Homo sapiens [19]): > 100
Selectivity ratio (Homo sapiens [20]): > 100
Selectivity ratio (Homo sapiens [21]): > 100
Selectivity ratio (Homo sapiens [22]): > 100
Selectivity ratio (Homo sapiens [23]): > 100
Selectivity ratio (Homo sapiens [24]): > 100
Selectivity ratio (Homo sapiens [25]): > 100
Selectivity ratio (Homo sapiens [26]): > 100
IC50 [27]: 0.89 µM
Activity [28]: inactive
Selectivity ratio (Homo sapiens [29]): > 100
Selectivity ratio (Homo sapiens [30]): > 100
Selectivity ratio (Homo sapiens [31]): > 100
Selectivity ratio (Homo sapiens [32]): > 100
Selectivity ratio (Homo sapiens [33]): > 100
Selectivity ratio (Homo sapiens [34]): > 100
Selectivity ratio (Homo sapiens [35]): > 100
Selectivity ratio (Homo sapiens [36]): > 100
Selectivity ratio (Homo sapiens [37]): > 100
Selectivity ratio (Homo sapiens [38]): > 100
inhibition [39]: Active
Selectivity ratio (Homo sapiens [40]): > 100
Selectivity ratio (Homo sapiens [41]): > 100
Selectivity ratio (Homo sapiens [42]): > 100
Selectivity ratio (Homo sapiens [43]): > 100
Selectivity ratio (Homo sapiens [44]): > 100
Selectivity ratio (Homo sapiens [45]): > 100
IC50 [46]: > 100 µM
Selectivity ratio (Homo sapiens [47]): > 100
Selectivity ratio (Homo sapiens [48]): > 100
Compound: N=C(N)NCCC[C@H](NC(=O)[C@H](CCCCN)NC(=O)[C@@H]1CCCN1C(=O)Cc1ccc(O)cc1)C(N)=O
